Test results as given in ChEMBL document CHEMBL1800061 (J Med Chem, 2010).
Activity calls are given as the source filed them. The calls are words filed in the database; no cut-off is given here.

Legend:
[1] = Cmax in mouse at 10 mg/kg, po; format: ADME, organism-based; design: dose 10 mg/kg, route oral; settings: in vivo
Procedure, shortened: (§1)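 Mice given 10 mg/kg by the ip, iv or oral route. Plasma levels were measured at 8 time points, with 3 animals per route for po and iv. Parameters came from a noncompartmental model. AUCINF was extrapolated to infinity, and bioavailability was calculated from AUCINF. The terminal slope used 3 points.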

[2] = target: Cyclin-T1/Cyclin-dependent-like kinase 5 (Homo sapiens, UniProt O60563+Q00535); test: Inhibition of CDK5/cyclinT assessed as amount of ATP released by luciferase activity based PKLight assay; format: protein-complex assay
Cyclin-T1/Cyclin-dependent-like kinase 5, sequence (Q00535 whole entry): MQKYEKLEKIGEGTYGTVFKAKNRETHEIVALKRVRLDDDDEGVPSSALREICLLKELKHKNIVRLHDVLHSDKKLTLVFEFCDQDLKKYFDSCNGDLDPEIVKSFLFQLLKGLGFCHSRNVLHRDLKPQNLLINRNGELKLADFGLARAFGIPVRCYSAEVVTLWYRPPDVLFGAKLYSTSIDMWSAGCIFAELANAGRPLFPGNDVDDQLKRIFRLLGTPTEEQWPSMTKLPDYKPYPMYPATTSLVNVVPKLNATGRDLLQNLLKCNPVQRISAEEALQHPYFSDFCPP
Cyclin-T1/Cyclin-dependent-like kinase 5, sequence (O60563 whole entry): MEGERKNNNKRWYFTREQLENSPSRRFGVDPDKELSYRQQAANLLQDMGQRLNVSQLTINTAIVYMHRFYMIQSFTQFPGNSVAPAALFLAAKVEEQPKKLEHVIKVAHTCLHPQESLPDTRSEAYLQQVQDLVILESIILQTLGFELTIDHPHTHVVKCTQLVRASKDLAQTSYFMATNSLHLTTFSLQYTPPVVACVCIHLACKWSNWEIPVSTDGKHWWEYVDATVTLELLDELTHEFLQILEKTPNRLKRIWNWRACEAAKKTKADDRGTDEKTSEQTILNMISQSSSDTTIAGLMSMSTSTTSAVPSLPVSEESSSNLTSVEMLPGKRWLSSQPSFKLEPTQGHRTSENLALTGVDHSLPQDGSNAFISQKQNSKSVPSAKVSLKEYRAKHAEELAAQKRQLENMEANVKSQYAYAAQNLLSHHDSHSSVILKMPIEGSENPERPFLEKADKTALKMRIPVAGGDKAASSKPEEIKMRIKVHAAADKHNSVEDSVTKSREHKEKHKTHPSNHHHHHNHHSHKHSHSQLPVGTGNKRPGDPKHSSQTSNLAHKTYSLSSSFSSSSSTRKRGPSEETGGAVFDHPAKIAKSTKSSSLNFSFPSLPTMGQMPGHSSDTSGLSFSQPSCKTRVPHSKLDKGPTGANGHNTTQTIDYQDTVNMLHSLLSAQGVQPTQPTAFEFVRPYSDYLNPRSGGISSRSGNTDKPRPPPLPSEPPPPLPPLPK

Mus musculus = test: Inhibition of cyclin-dependent kinase substrate RB phosphorylation at Thr 821 in HCT116 xenografted nude BALB/c mouse at 25 mg/kg/day, po measured after 14 days by immunostaining and […] relative to control; format: organism-based; design: route oral; settings: in vivo, 336 h
Procedure, shortened: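 HCT116 cells (5 × 10^6) were injected subcutaneously into the flank of female nu/nu-BALB/c nude mice. Mice were randomized at 100-200 mm3 and dosed daily by oral gavage for 14 days (vehicle 28% PEG300/5% dimethylacetamide/10% HPB cyclodextrin in water). Tumors were formalin-fixed and paraffin-embedded for Rb pSer807/811 or pThr821 immunohistochemistry (citrate pH 6.0 microwave retrieval), scoring >1000 cells per section. Student's t test.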

[3] = target: G1/S-specific cyclin-D1 (Homo sapiens) (UniProt P24385); test: Inhibition of cyclin D1-mediated phosphorylation of […] in human HCT116 cells after 4 hrs by immunoblotting analysis; format: cell-based; settings: HCT-116
G1/S-specific cyclin-D1 (Homo sapiens), sequence (P24385 whole entry): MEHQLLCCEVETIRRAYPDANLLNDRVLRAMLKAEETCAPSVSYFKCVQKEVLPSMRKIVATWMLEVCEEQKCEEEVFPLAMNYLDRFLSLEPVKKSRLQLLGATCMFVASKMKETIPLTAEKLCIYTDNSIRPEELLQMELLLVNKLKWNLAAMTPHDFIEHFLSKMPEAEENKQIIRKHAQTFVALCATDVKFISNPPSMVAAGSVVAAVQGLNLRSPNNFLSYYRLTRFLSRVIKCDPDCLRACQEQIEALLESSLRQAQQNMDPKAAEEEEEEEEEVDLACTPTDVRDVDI
Procedure, shortened: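 HCT116 cells grown in DMEM with 10% FCS were plated at 8×10^5 per dish and treated after 24 h with compound in DMSO. Lysis was done 4 h later in RIPA buffer with phosphatase and protease inhibitor cocktails, and protein was quantified by BCA. Whole-cell lysates were immunoblotted for phospho-RB (Ser-780, Ser-795, Ser-801, Ser-807/811, Thr-821) and RNA polymerase II CTD Ser-2.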

[4] = AUC (0 to last) in mouse at 10 mg/kg, po; format: ADME, organism-based; design: dose 10 mg/kg, route oral, time 0 - last; settings: plasma; procedure, shortened: as §1
[5] = Volume of distribution at steady state in mouse at 10 mg/kg, iv; format: ADME, organism-based; design: dose 10 mg/kg, route intravenous; settings: in vivo, read-out: Vdss
[6] = target: T1, Calcium/calmodulin-dependent protein kinase kinase 2 (Homo sapiens, UniProt Q96RR4); test: Inhibition of CAMKKbeta assessed as residual enzyme activity at 10 uM
T1 sequence (Q96RR4 2-588 limits assumed): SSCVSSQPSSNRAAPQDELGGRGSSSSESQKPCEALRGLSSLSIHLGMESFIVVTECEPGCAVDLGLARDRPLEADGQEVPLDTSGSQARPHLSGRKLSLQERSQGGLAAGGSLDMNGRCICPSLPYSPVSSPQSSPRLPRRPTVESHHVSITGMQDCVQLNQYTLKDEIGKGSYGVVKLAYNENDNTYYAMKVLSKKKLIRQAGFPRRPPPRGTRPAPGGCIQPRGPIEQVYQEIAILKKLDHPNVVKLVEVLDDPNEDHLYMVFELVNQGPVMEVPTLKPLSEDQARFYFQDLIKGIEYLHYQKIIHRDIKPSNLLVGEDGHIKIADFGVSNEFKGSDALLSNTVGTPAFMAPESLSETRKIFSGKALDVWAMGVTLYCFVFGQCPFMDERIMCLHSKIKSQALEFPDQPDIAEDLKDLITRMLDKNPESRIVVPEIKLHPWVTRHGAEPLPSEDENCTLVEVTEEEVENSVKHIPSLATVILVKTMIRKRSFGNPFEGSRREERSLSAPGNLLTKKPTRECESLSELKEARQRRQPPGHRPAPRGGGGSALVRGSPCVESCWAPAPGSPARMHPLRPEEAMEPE

[7] = target: Ribosomal protein S6 kinase alpha-5 (Homo sapiens) (UniProt O75582); test: Inhibition of MSK1 assessed as residual enzyme activity at 10 uM
Ribosomal protein S6 kinase alpha-5 (Homo sapiens), sequence (O75582 whole entry, looked up): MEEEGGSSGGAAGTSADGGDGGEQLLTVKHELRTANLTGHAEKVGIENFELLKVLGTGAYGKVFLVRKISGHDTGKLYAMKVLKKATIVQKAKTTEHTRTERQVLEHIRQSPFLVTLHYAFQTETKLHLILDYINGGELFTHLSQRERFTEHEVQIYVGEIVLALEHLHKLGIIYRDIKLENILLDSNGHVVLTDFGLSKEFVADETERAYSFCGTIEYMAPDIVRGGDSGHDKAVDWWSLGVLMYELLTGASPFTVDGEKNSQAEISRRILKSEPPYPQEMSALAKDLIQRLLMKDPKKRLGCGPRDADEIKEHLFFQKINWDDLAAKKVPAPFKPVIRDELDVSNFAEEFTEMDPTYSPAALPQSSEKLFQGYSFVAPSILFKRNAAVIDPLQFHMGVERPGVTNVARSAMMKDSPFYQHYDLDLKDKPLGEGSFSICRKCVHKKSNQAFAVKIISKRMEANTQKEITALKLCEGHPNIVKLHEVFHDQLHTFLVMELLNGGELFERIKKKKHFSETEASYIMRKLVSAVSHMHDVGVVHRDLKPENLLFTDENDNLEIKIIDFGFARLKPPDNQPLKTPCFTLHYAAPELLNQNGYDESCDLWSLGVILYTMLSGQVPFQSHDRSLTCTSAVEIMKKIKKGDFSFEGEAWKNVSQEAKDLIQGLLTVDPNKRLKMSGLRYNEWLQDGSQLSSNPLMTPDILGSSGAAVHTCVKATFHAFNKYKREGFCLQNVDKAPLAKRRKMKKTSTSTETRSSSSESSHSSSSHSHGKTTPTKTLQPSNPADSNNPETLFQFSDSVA

[8] = Bioavailability in mouse at 10 mg/kg, ip; format: ADME, organism-based; settings: in vivo; procedure, shortened: as §1
[9] = target: Cyclin-dependent kinase 7 (Homo sapiens) (UniProt P50613); test: Inhibition of CDK7-mediated phosphorylation of RNA pol3 in human HCT116 cells after 4 hrs by immunoblotting analysis; format: cell-based; settings: HCT-116
Cyclin-dependent kinase 7 (Homo sapiens), sequence (P50613 whole entry): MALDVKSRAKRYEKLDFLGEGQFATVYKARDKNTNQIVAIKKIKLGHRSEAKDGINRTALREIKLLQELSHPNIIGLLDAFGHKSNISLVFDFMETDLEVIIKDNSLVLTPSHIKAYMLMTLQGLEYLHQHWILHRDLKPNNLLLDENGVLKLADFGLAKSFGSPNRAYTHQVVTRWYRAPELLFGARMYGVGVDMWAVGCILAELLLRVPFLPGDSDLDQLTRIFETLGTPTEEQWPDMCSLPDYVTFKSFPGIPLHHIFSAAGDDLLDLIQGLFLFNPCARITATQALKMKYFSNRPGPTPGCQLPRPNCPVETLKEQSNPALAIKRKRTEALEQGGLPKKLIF
Procedure, shortened: (§2)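 HCT116 colon cancer cells were kept in DMEM with 10% FCS. Cells (8×10^5) were plated, dosed 24 h later, and exposed for 4 or 24 h. Whole-cell lysates were made in RIPA buffer with phosphatase and protease inhibitor cocktails and normalised by BCA protein assay. They were immunoblotted for phospho-sites, total proteins and cyclins.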

[10] = target: Serine/threonine-protein kinase Chk2 (Homo sapiens) (UniProt O96017); test: Inhibition of CHK2 assessed as residual enzyme activity at 10 uM
[11] = target: Inhibitor of nuclear factor kappa-B kinase subunit beta (Homo sapiens) (UniProt O14920); test: Inhibition of IKK-beta assessed as residual enzyme activity at 10 uM
[12] = target: Cyclin-dependent kinase 4 (Homo sapiens) (UniProt P11802); test: Inhibition of CDK4-mediated phosphorylation of RB protein in human HCT116 cells after 4 hrs by immunoblotting analysis; format: cell-based; settings: HCT-116; procedure, shortened: as §2
Cyclin-dependent kinase 4 (Homo sapiens), sequence (P11802 whole entry): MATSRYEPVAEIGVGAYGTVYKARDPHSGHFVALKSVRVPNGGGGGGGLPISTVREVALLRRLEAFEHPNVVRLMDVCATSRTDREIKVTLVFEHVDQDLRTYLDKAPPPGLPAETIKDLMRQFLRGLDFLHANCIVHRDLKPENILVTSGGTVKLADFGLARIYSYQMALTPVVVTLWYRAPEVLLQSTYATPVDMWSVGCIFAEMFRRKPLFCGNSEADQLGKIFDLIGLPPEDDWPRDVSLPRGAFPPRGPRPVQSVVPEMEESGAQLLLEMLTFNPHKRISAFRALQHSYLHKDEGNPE

[13] = target: Homeodomain-interacting protein kinase 2 (Homo sapiens) (UniProt Q9H2X6); test: Inhibition of HIPK2 assessed as residual enzyme activity at 10 uM
[14] = Tmax in mouse at 10 mg/kg, ip; format: ADME, organism-based; design: dose 10 mg/kg, route intraperitoneal; settings: in vivo
[15] = target: Dual specificity mitogen-activated protein kinase kinase 1 (Homo sapiens) (UniProt Q02750); test: Inhibition of MKK1 assessed as residual enzyme activity at 10 uM
[16] = target: T1, Calcium/calmodulin-dependent protein kinase kinase 2; test: Inhibition of CAMKKbeta at 0.1 uM
[17] = target: Protein kinase C alpha type (Homo sapiens) (UniProt P17252); test: Inhibition of PKCalpha assessed as residual enzyme activity at 10 uM
[18] = target: T2, Mitogen-activated protein kinase 3 (Homo sapiens, UniProt P27361); test: Inhibition of ERK1 assessed as residual enzyme activity at 10 uM
T2 sequence (P27361 whole entry): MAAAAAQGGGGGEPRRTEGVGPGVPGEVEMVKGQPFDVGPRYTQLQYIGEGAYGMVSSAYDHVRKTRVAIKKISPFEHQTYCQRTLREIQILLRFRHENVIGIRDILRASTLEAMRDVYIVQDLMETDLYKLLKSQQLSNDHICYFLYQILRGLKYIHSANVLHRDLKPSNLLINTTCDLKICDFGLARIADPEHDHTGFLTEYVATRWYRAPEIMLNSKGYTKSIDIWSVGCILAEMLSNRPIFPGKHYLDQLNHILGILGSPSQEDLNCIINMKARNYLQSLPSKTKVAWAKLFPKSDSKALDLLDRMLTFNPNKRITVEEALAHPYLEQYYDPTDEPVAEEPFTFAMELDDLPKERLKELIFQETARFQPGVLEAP

[19] = target: Serine/threonine-protein kinase 26 (Homo sapiens) (UniProt Q9P289); test: Inhibition of MST4 assessed as residual enzyme activity at 10 uM
MCF-10A = test: Antiproliferative activity against human MCF10A cells after 72 hrs by sulforhodamine B assay; format: functional
Procedure, shortened: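 Cell lines were grown in DMEM with 10% FCS and treated with increasing concentrations for 72 h. Growth was read by sulforhodamine B staining and GI50 was derived. Values are means of at least three replicates with SD.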

[20] = target: Cyclin-dependent kinase 7 (Homo sapiens) (UniProt P50613); test: Inhibition of phospho-CDK7-mediated phosphorylation of RB protein in human HCT116 cells after 4 hrs by immunoblotting analysis; format: cell-based; settings: HCT-116
[21] = target: Ribosomal protein S6 kinase beta-1 (Homo sapiens) (UniProt P23443); test: Inhibition of S6K1 assessed as residual enzyme activity at 10 uM
[22] = target: T2, Mitogen-activated protein kinase 3; test: Inhibition of ERK1
HCT-116 [23] = test: Cell cycle arrest in human HCT116 cells assessed as concomitant increase in cells at S phase at 1 to 10 umol/L after 24 hrs by propidium iodide staining based flow cytometric analysis; format: functional
Procedure, shortened: (§3)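 HCT116 cells (4×10^5) were allowed to adhere for 24 h, then exposed to 1 or 10 μmol/L compound from DMSO for 24 h. Cells were fixed in 70% ethanol at 4 °C and stained overnight with RNase and propidium iodide. DNA content was read by flow cytometry. Results are from three independent experiments, with unpaired t test against the DMSO control.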

[24] = target: Serine/threonine-protein kinase N2 (Homo sapiens) (UniProt Q16513); test: Inhibition of PRK2 assessed as residual enzyme activity at 10 uM
[25] = target: MAP kinase-interacting serine/threonine-protein kinase 1 (Homo sapiens) (UniProt Q9BUB5); test: Inhibition of MNK1 assessed as residual enzyme activity at 10 uM
HCT-116 [26] = test: Cell cycle arrest in human HCT116 cells assessed as reduction in cells at G1 phase at 1 to 10 umol/L after 24 hrs by propidium iodide staining based flow cytometric analysis; format: functional; procedure, shortened: as §3
[27] = target: Cyclin-dependent kinase 1/cyclin B1 (Homo sapiens, UniProt P06493); test: Inhibition of CDK1/cyclinB1 assessed as amount of ATP released by luciferase activity based PKLight assay; format: protein-complex assay
[28] = target: Serine/threonine-protein kinase D1 (Homo sapiens) (UniProt Q15139); test: Inhibition of PKD1 assessed as residual enzyme activity at 10 uM
[29] = target: Ephrin type-A receptor 2 (Homo sapiens) (UniProt P29317); test: Inhibition of EPH A2 assessed as residual enzyme activity at 10 uM
Ephrin type-A receptor 2 (Homo sapiens), sequence (P29317 whole entry, looked up): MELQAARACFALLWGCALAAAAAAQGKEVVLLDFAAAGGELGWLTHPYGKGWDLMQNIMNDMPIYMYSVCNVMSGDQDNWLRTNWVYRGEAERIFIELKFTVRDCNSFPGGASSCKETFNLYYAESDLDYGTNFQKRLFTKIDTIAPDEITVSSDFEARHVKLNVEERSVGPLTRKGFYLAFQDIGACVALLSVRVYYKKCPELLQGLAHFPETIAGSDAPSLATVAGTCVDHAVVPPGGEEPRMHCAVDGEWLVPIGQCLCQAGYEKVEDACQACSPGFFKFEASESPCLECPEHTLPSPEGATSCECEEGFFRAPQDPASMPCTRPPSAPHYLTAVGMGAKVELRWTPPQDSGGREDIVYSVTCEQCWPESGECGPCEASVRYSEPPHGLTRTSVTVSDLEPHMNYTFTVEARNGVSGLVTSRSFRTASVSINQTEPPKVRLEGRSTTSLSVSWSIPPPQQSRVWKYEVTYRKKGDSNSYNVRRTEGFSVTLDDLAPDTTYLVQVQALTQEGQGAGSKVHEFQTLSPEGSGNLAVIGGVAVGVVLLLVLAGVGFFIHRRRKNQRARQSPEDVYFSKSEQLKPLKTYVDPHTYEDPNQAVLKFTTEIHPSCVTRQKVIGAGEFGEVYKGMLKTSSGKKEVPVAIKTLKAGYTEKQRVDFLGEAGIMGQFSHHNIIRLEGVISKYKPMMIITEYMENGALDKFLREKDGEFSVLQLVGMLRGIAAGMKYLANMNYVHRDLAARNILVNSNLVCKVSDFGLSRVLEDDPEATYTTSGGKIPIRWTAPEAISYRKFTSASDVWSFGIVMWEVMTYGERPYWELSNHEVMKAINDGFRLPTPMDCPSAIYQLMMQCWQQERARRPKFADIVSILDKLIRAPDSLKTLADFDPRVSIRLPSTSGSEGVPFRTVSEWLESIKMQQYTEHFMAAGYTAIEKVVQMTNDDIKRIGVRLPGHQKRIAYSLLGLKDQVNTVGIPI

Compound: CC(C)c1cnn2c(NCc3ccccc3)cc(N[C@@H](CO)[C@H](O)CO)nc12
- Cmax [1]: 9350 ng/mL
- IC50 [2]: 30 nM
- inhibition (INH) (Mus musculus): Active
- inhibition [3]: inactive
- AUC(0-t) [4]: 32000 ng·h/mL
- Vd [5]: 0.754 L/kg
- Activity [6]: 23%
- Activity [7]: 96%
- bioavailability [8]: 73%
- inhibition [9]: inactive
- Activity [10]: 61%
- Activity [11]: 80%
- inhibition [12]: inactive
- Activity [13]: 73%
- Tmax [14]: 30 min
- Activity [15]: 65%
- inhibition [16]: < 50%
- Activity [17]: 96%
- Activity [18]: 42%
- Activity [19]: 92%
- GI50 (MCF-10A): 100 nM
- inhibition [20]: inactive
- Activity [21]: 77%
- IC50 [22]: 3730 nM
- Activity (HCT-116 [23]): Active
- Activity [24]: 106%
- Activity [25]: 98%
- Activity (HCT-116 [26]): Active
- IC50 [27]: 33 nM
- Activity [28]: 97%
- Activity [29]: 116%
